{"source": "ChEMBL document CHEMBL1125347", "about": "“Synthesis of novel MPTP analogs as potential monoamine oxidase B (MAO-B) inhibitors” (J Med Chem, 1992)", "key": {"[1]": {"target": "T1, Amine oxidase [flavin-containing] B (Bos taurus, UniProt P56560)", "T1 sequence (P56560 whole entry)": "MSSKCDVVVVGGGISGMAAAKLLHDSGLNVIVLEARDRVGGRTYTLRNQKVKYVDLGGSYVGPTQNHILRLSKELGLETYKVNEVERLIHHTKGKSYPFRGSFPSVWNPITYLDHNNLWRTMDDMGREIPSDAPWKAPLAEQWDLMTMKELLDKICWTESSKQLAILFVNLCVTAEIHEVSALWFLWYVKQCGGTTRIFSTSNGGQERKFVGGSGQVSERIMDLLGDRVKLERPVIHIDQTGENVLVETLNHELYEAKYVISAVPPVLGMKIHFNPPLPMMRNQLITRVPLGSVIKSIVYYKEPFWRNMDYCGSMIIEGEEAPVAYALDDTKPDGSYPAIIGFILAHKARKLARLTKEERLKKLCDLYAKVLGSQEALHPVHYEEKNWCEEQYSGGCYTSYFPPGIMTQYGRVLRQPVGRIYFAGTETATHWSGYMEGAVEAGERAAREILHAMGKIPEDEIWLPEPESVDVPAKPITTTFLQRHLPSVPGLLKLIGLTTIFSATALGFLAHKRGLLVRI", "assay": "Inhibitory constant against monoamine Oxidase(MAO-B).; call rule not given here"}, "[2]": {"target": "T1, Amine oxidase [flavin-containing] B", "assay": "MAO-B Inactivation property expressed as inactivation constant (K inact)."}, "[3]": {"assay": "Kinetic parameter Vmax (nm/min/unit of MAO-B) for the MAO-B catalyzed oxidation of the compound.", "format": "ADME", "in_short": "(§1)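 Compound at 0.05-2.5 mM in 100 mM phosphate pH 7.4 was equilibrated 2 min at 37 °C, then 0.05 unit of purified beef liver MAO-B was added. Initial rates were followed by the rise in absorbance of the dihydropyridinium product. KM and Vmax came from Lineweaver-Burk plots. One unit converts 1 μmol benzylamine per min.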"}, "[4]": {"assay": "Kinetic parameter KM (nM) for the MAO-B catalyzed oxidation of the compound.", "format": "ADME", "in_short": "as §1"}, "[5]": {"target": "T1, Amine oxidase [flavin-containing] B", "assay": "Inhibitory constant against monoamine Oxidase (MAO-B); Not active"}, "[6]": {"target": "T1, Amine oxidase [flavin-containing] B", "assay": "Monoamine oxidase B Inactivation property expressed as inactivation constant (K inact); Not active"}, "[7]": {"target": "T1, Amine oxidase [flavin-containing] B", "assay": "Monoamine oxidase B Inactivation property expressed as inactivation constant (K inact)."}, "[8]": {"target": "T1, Amine oxidase [flavin-containing] B", "assay": "Inhibitory constant against monoamine Oxidase(MAO-B) was determined at a concentration of 50-100 uM"}, "[9]": {"target": "T1, Amine oxidase [flavin-containing] B", "assay": "MAO-B Inactivation property expressed as inactivation constant (K inact) was determined at a concentration of 50-100 uM"}, "[10]": {"target": "T1, Amine oxidase [flavin-containing] B", "assay": "Monoamine oxidase B Inactivation property expressed as inactivation constant (K inact) was determined at a concentration of 300-1500 uM"}, "[11]": {"target": "T1, Amine oxidase [flavin-containing] B", "assay": "Inhibitory constant against monoamine Oxidase(MAO-B) was determined at a concentration of 300-1500 uM"}}, "data": [{"smiles": "CN1CC=C(C#Cc2ccccc2)CC1", "values": [{"measurement": "Ki", "setting": "[1]", "value": 820, "unit": "µM"}, {"measurement": "kinact", "setting": "[2]", "value": 0.00533, "unit": "s⁻¹"}]}, {"smiles": "CN1CC=C(c2ccccc2)CC1", "values": [{"measurement": "Vmax", "setting": "[3]", "value": 204}, {"measurement": "Km", "setting": "[4]", "value": 390, "unit": "µM"}]}, {"smiles": "C1=C(c2ccccc2)CCN(C2CCC2)C1", "values": [{"measurement": "Ki", "setting": "[5]", "value": "Not Active"}, {"measurement": "kinact", "setting": "[6]", "value": "Not Active"}]}, {"smiles": "C=CC1=CCN(C)CC1", "values": [{"measurement": "Ki", "setting": "[1]", "value": 330, "unit": "µM"}, {"measurement": "Vmax", "setting": "[3]", "value": 190}, {"measurement": "Km", "setting": "[4]", "value": 80, "unit": "µM"}, {"measurement": "kinact", "setting": "[7]", "value": 0.00133, "unit": "s⁻¹"}]}, {"smiles": "C#CCN1CC=C(c2ccccc2)CC1", "values": [{"measurement": "Ki", "setting": "[8]", "value": 172, "unit": "µM"}, {"measurement": "kinact", "setting": "[9]", "value": 0.004, "unit": "s⁻¹"}]}, {"smiles": "C#CC1=CCN(C)CC1", "values": [{"measurement": "Ki", "setting": "[1]", "value": 154, "unit": "µM"}, {"measurement": "Vmax", "setting": "[3]", "value": 684}, {"measurement": "Km", "setting": "[4]", "value": 861, "unit": "µM"}, {"measurement": "kinact", "setting": "[2]", "value": 0.000833, "unit": "s⁻¹"}]}, {"smiles": "C=CCN1CC=C(c2ccccc2)CC1", "values": [{"measurement": "Ki", "setting": "[1]", "value": 268, "unit": "µM"}, {"measurement": "kinact", "setting": "[7]", "value": 0.000483, "unit": "s⁻¹"}]}, {"smiles": "CCCN1CC=C(c2ccccc2)CC1", "values": [{"measurement": "kinact", "setting": "[10]", "value": 0.001, "unit": "s⁻¹"}, {"measurement": "Vmax", "setting": "[3]", "value": 7}, {"measurement": "Km", "setting": "[4]", "value": 2000, "unit": "µM"}, {"measurement": "Ki", "setting": "[11]", "value": 5000, "unit": "µM"}]}, {"smiles": "C1=C(c2ccccc2)CCN(C2CCCC2)C1", "values": [{"measurement": "Ki", "setting": "[1]", "value": 173, "unit": "µM"}, {"measurement": "kinact", "setting": "[7]", "value": 0.00075, "unit": "s⁻¹"}]}]}
